Published values pooled from the literature.
Compare with care: the assays were run in different laboratories.
rep main protease: Replicase polyprotein 1ab, main protease (rep, Severe acute respiratory syndrome coronavirus 2, UniProt P0DTD1)

CC(C)C[C@H](NC(=O)OCc1ccccc1)C(=O)N[C@@H](CC(C)C)C(=O)N[C@@H](CC1CCNC1=O)C(=O)C(=O)NC1CC1 (stereo partly shown)
kinact/KI (rep main protease; enzyme activity, inhibitor): 90500 M⁻¹ s⁻¹

Clc1nc2ccccc2cc1/C=N\c1ccc(Br)nc1
ΔTm (rep main protease; thermal stability; 100 µM): 8 to 12 °C

CS(=O)(=O)CCNCc1ccc(-c2ccc3ncnc(Nc4ccc(OCc5cccc(F)c5)c(Cl)c4)c3c2)o1
activity vs control (rep main protease; enzyme activity, inhibitor, FRET; 100 µM): 100%

Cc1ccc2nc(Cl)c(C=Nc3cc(Br)ccn3)cc2c1
ΔTm (rep main protease; thermal stability; 100 µM): 8 to 12 °C

C=C1CC[C@@H]2[C@](C)(CO)[C@H](O)CC[C@@]2(C)[C@@H]1C/C=C1/C(=O)OC[C@H]1O
remaining activity (rep main protease; enzyme activity, inhibitor; 20 µM): 96%

CC(C)[C@H](NC(=O)OC(C)(C)C)C(=O)N1C[C@@H]2CCC[C@@H]2[C@H]1C(=O)N[C@H](C=O)C[C@@H]1CCNC1=O
ΔTm (rep main protease; thermal stability; 40 µM): 11 °C

Cn1cc2c(n1)c(=O)n(Cc1ccc(F)cc1)c1nn(Cc3ccccc3)c(=O)n21
inhibition (rep main protease; enzyme activity, inhibitor; 20 µM): 14.9%

CCN(C[C@H]1O[C@@H](n2cnc3c(N)ncnc32)[C@H](O)[C@@H]1O)S(=O)(=O)c1ccc(OC)c(C#N)c1
remaining activity (Replicase polyprotein 1ab, methyltransferase (rep, Severe acute respiratory syndrome coronavirus 2, UniProt P0DTD1); enzyme activity, inhibitor; 5 µM): 0.1%

CC(C)(C)NC(=O)[C@@H]1CN(Cc2cccnc2)CCN1C[C@@H](O)C[C@@H](Cc1ccccc1)C(=O)N[C@H]1c2ccccc2C[C@H]1O
activity vs control (rep main protease; enzyme activity, inhibitor, FRET; 100 µM): 100%

O=C(Nc1ccccc1)Nn1cnnc1
inhibition (rep main protease; enzyme activity, inhibitor; 20 µM): -7.8%
